# Data reported in ChEMBL document CHEMBL4616669, “Bioisosteric Replacement of Arylamide-Linked Spine Residues with N-Acylhydrazones and Selenophenes as a Design Strategy to Novel Dibenzosuberone Derivatives as Type I 1/2 p38α MAP Kinase Inhibitors” (J Med Chem, 2020).
# How the values were obtained:
# [1] = target: T1, Mitogen-activated protein kinase 14 (Homo sapiens, UniProt Q16539); assay: Inhibition of p38alpha MAPK (unknown origin) assessed as target residence time using ATF2 as substrate preincubated for 1 hr followed by jump dilution in presence of substrate and measured every 3 mins for 4 hrs by TR-FRET assay
# [2] = target: T1, Mitogen-activated protein kinase 14; assay: Inhibition of recombinant human full-length N-terminal GST-tagged p38alpha MAPK expressed in baculovirus infected Sf9 insect cells using p38 peptide as substrate preincubated for 15 mins followed by substrate addition and measured after 60 mins by ADP-glo assay
# [3] = target: T1, Mitogen-activated protein kinase 14; assay: Inhibition of NanoBRET kinase tracer K4 binding to full-length human C-terminal NanoLuc-tagged p38alpha MAPK expressed in HEK293T cells incubated for 2 hrs by NanoBRET NanoGlo substrate based NanoBRET assay; assay type: cell-based, HEK-293T
# Outline: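 Cellular reporter-displacement NanoBRET format, run in intact cells where the competing substrate ATP is present at cellular concentrations. The result is reported as an IC50.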
# [4] = target: T1, Mitogen-activated protein kinase 14; assay: Inhibition of p38alpha MAPK in human whole blood assessed as reduction in LPS-induced TNFalpha production preincubated for 2.5 hrs followed by LPS stimulation by ELISA; assay type: tissue-based
# [5] = Stability of the compound in human liver microsomes at 100 uM measured after 180 mins in presence of NADPH generating system by LC-MS/MS analysis; assay type: ADME, Microsome; settings: 3 h
# [6] = Drug metabolism in human liver microsomes assessed as oxidation at 100 uM measured after 180 mins in presence of NADPH generating system by LC-MS/MS analysis; assay type: ADME, Microsome; settings: 3 h
# T1 sequence (Q16539 whole entry): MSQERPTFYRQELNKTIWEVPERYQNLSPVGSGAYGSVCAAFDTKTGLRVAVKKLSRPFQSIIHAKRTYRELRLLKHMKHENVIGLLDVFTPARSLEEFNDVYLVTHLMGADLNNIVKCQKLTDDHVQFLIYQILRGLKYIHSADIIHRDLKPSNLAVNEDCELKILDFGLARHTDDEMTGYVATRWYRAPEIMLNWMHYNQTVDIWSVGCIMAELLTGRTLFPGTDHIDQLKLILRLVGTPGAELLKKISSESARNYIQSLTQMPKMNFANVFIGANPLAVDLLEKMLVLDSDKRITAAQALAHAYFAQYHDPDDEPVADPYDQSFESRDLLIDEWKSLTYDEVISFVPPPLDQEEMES
Compound,TIME [1] [h],IC50 [2] [nM],IC50 [3] [nM],IC50 [4] [nM],Stability [5],Drug metabolism [6]
O=C(NCCN1CCOCC1)c1ccc2c(c1)C(=O)c1ccc(Nc3ccc(F)c(NC(=O)c4ccccc4)c3)cc1CC2,0.0511,–,–,–,–,–
O=C(NCCN1CCOCC1)c1ccc2c(c1)C(=O)c1ccc(Nc3ccc(F)c(/C=N/NC(=O)c4ccccc4)c3)cc1CC2,0.231,19.7,6.3,47,Stable,Metabolite_Notdetected
O=C(NCCN1CCOCC1)c1ccc2c(c1)C(=O)c1ccc(Nc3ccc(F)c(/C=N/NC(=O)c4ccc[se]4)c3)cc1CC2,0.281,16,30.4,490,–,–
O=C(NCCN1CCOCC1)c1ccc2c(c1)C(=O)c1ccc(Nc3ccc(F)c(NC(=O)c4cccs4)c3)cc1CC2,0.207,12,–,43,–,–
O=C(NCCN1CCOCC1)c1ccc2c(c1)C(=O)c1ccc(Nc3ccc(F)c(/C=N/NC(=O)c4cccs4)c3)cc1CC2,0.372,29.7,15.5,276,–,–
O=C1c2ccc(Nc3ccc(F)cc3F)cc2CCc2ccc(OC[C@H](O)CO)cc21,0.0244,–,–,–,–,–
O=C(NCCN1CCOCC1)c1ccc2c(c1)C(=O)c1ccc(Nc3ccc(F)c(NC(=O)c4ccc[se]4)c3)cc1CC2,0.443,24.6,4.9,101,–,Metabolite_Notdetected
